Legend:
[1] = target: GST-Cn (catalytic domain of human Cn) (Homo sapiens, UniProt Q08209); assay type: binding; details: Cn 5 μM, TMR-labeled peptide 100 nM
Method in brief: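 Human Cn catalytic domain as a GST fusion, expressed in E. coli BL21 and glutathione-Sepharose purified. Single-bead-released TAMRA-labeled cyclic peptide (100 nM) was incubated with 5 μM GST-Cn for 2 h at room temperature in 20 mM HEPES pH 7.4, 150 mM NaCl, 2 mM magnesium acetate, 0.1% BSA. Anisotropy was read at ex 545/em 585 nm and expressed as % increase over the peptide without Cn.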

[2] = target: Calcineurin (Homo sapiens) (UniProt Q08209); details: cited from earlier work
[3] = target: Cn; details: cited from earlier work

Question: For `CN(C)c1ccc2c(-c3ccccc3C(=O)[O-])c3ccc(N(C)C)cc3[o+]c2c1` [free TMR, tetramethylrhodamine], which “percentage of FA increase (relative to the control without Cn)” value [1] is on record?
Answer: less than 20%

Question: For VIVIT peptide, which Kd [2] is on record?
Answer: 500 nM

Question: With MAPGHPVIVITGPHEE as the molecule, how does the Kd ([3]; VIVIT peptide binding to Cn) read?
Answer: 500 nM

Question: What about the “fold higher affinity for Cn than the native sequence” value [3] of the same molecule?
Answer: 50 fold

From PMC3171643 (ACS combinatorial science, 2011)
